Measurements as given in ChEMBL document CHEMBL4513216, “Probing the Open Global Health Chemical Diversity Library for Multistage-Active Starting Points for Next-Generation Antimalarials” (ACS Infect Dis, 2020).

Assay: Toxicity liver stage against HepG2, at 10uM
Assay type: cell-based
Design: test concentration 10 uM, cell line HepG2-A16-CD81EGFP
Conditions: human, HepG2-A16-CD81EGFP cells; read-out: INHIBITION
Method in brief: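 Uninfected HepG2-A16-CD81EGFP cells, 3 × 10^3 per well, 1536-well, plated on prespotted compound at 10 μM final, parasite-free screening media added to match infected plates; puromycin 10 μM positive, DMSO 0.5% negative; run in parallel with 48 h PbLuc assay at 37 °C, 5% CO2; viability by CellTiter-Glo luminescence, normalized to controls.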

SMILES | cytotoxicity at 10 µM [%]
Cc1nc(CSCCC(=O)NCc2ccc(-n3cncn3)nc2)cs1 | -27.2
COc1ccc(OCCN(C)CCCn2cnc3c(N)ncnc32)cc1 | 1.12
CC(=O)N1CCN(c2cc(C3CN(C)CCO3)nc(C)n2)CC1 (stereo not given) | 1.05
CCNc1cc2c(nn1)CCN(C(=O)c1ccoc1)C2 | -6.9
CC(=O)Nc1ccc([C@@H](O)[C@H]2COCC(=O)N2CC(C)C)cc1 | -6.6
CCc1nc(CN2CCN(C(=O)CCc3ccccc3)CC2)cs1 | 5.25
CCOCC1CN(C(=O)COc2ccccc2)Cc2cn(C)nc21 (stereo not given) | 9.08
Cc1noc(C)c1CN1C[C@@H]2COC[C@@H](CC(=O)N3CCCO3)[C@@H]2C1 | -68.3
Cc1cc(C)c(C(=O)NC2CCCc3nc(N(C)C)ncc32)cc1C (stereo not given) | -1.25
C=C(C)CN(CC)S(=O)(=O)c1cccc(F)c1C#N | -6.03
CCN1C(=O)C2(CCOCC2)c2cc(NC(=O)c3ccco3)ccc21 | -10.3
Cc1noc(C)c1CN1Cc2cn(C)nc2C(COCC2CC2)C1 (stereo not given) | -73
CC(C)[C@H](Nc1cc(-c2ccncc2)nc2ccnn12)C(N)=O | 0.782
CC(c1nc(C2CC2)no1)N1CCN(CCCN2CCCC2=O)CC1 (stereo not given) | -13.4
Cc1n[nH]c(CCC(=O)N2CCOC(Cc3ccccc3)C2)c1C (stereo not given) | -44.1
OC(CN1CCCCCCC1)c1ccc(OC(F)(F)F)cc1 (stereo not given) | -11.2
CC(=O)Nc1nc(C(=O)NCc2ccc(N3CCCCCC3)nc2)cs1 | 4.74
CN1CCN(S(C)(=O)=O)Cc2cccnc21 | -112
CCn1nc2c(cc1=O)CN(Cc1nc(-c3ccco3)no1)CC2 | -3.34
Fc1cccnc1N1CCOCC2(CCCN(c3nncs3)C2)C1 (stereo not given) | 3.44
Cn1cccc1C(=O)N1CCCn2nc(CCC(=O)NC3CC3)cc2C1 | 5.45
COc1cc(Cl)cc(C(=O)N2CCC3(CC2)CNC(=O)C3)c1 | -18.1

SMILES | cytotoxicity at 10 µM [%]
COCC(=O)N1Cc2cn(C)nc2C(COc2cccnc2)C1 (stereo not given) | -11
COC1CCN(C(=O)Cn2ccc3ccccc32)CC1 | -12.7
Cc1cccnc1CN(C)C(C(=O)O)c1ccc(C(C)(C)C#N)cc1 (stereo not given) | 0.566
c1cncc(OCC2CN(Cc3nccs3)Cc3nccn3C2)c1 (stereo not given) | 6.9
O=C(c1cccnc1)N1Cc2nccn2CC(COc2cccnc2)C1 (stereo not given) | 4.01
CN(C)CCNC(=O)c1sccc1N(C)S(=O)(=O)c1ccc(Cl)cc1 | 2.38
COc1nn(C)c2c1CCCN(S(=O)(=O)c1cccc(C)c1)C2 | -133
Cc1cc(N(C)CCCn2cccn2)nc(-c2cccnc2)n1 | 16.3
CN(C)CCN1CCC2(CCCN(Cc3cccn3C)C2)C1=O (stereo not given) | -114
O=C1NC[C@H]2CN(Cc3ccnc4ccccc34)CCN12 | -3.66
Cc1ccccc1N1CCN(C(=O)c2cnn(C(C)C)c2)C(C)C1 (stereo not given) | 1.48
CCc1ccccc1Nc1noc2c1CN(C(=O)c1ccn(C)n1)CC2 | 0.295
Cc1c(C(=O)N2CCCC2c2cnn(C)c2)nnn1-c1ccccc1 (stereo not given) | -11.4
CC1CCCN(Cc2c(C3CC3)n(CC(=O)N(C)C)c3ncccc23)C1 (stereo not given) | 4.04
CCCN1CCC(c2cc(CCOc3ccc(C(F)(F)F)cc3)[nH]n2)C1 (stereo not given) | -3.58
Cc1ccc(C(=O)NC2CCCN(CC(N)=O)C2)c(=O)[nH]1 (stereo not given) | 0.601
CN(C)c1nc2c(c(N3CCC(O)CC3)n1)CN(CC1CCOC1)CC2 (stereo not given) | -0.473
Cn1cc(CN2CC[C@H]3[C@H]2CC(=O)N3Cc2ccncc2)cn1 | -5.87
CCOCC1CN(c2ncccn2)Cc2cnn(CC3CCOCC3)c21 (stereo not given) | 2.97
CC(C)n1ccnc1Cn1ccc2ncccc2c1=O | -4.65
O=S(=O)(c1cn[nH]c1)N1CCCC1c1cc[nH]n1 (stereo not given) | -23
Cc1nn(C)c(C)c1C(=O)NC(C)CC(=O)c1cccs1 (stereo not given) | -5.08

SMILES | cytotoxicity at 10 µM [%]
CC(=O)N1CCN(c2cc(N3CCOCC3)cnn2)CC1 | -7.09
CC(C)N(C)Cc1cc(=O)n2c(n1)CN(C(=O)c1cnccn1)CCC2 | -3.02
CC(C)c1cc(C2CCN(Cc3cc(F)cc(F)c3)CC2)[nH]n1 | -7.46
Cn1ccnc1CN1C[C@@H](CN2CCC(CO)CC2)[C@@H](CO)C1 | -15.5
COc1ccccc1-c1cc(NC(=O)CC2CCS(=O)(=O)C2)[nH]n1 (stereo not given) | -113
COc1ccc(OCCN2CCOCS2(=O)=O)cc1 | 2.6
COC[C@@]12CCO[C@@H]1CCN(C(=O)Cc1cccc(F)c1)C2 | -8.95
Cn1ccnc1CN1CCCN(C(=O)CC(C2CC2)C2CC2)CC1 | -19.8
Cc1cccc(OCCN2CCN(Cc3noc(C)n3)CC2)c1 | -8.78
Cc1noc(C)c1CN1C[C@@H]2CCCO[C@@H]2[C@H](NS(C)(=O)=O)C1 | 12.2
Cc1ccc(C(NC(=O)Cc2nc3ncccn3n2)C2CC2)cc1 (stereo not given) | 5.06
COc1cc(N2CC[C@@H]3O[C@H](C(=O)N(C)C)C[C@@H]32)ncn1 | 1.14
CN1CCc2cc(C(=O)N(C)C)c(NCC3CC3)nc2CC1 | 7.8
COc1c(C)cnc(CNC(=O)c2cc(C)nc3onc(C)c23)c1C | -0.947
O=C1[C@H]2CN(S(=O)(=O)c3ccccc3)C[C@H]2CN1Cc1cccnc1 | -0.0837
O=C(Cc1cccc(F)c1)N1CCc2ncnc(NC3CC3)c2CC1 | -98.5
COc1ncccc1CN1CCC2(CCCN2S(C)(=O)=O)CC1 | 8.86
CCc1csc(NC(=O)NCc2ccccn2)n1 | -4.61
CN(C)CCN(C)c1nc(CCc2ccccc2)nc2c1cnn2C | 0.562
COc1cc(-c2n[nH]c(CC#N)n2)cc(OC)c1OC | -175
Cc1ccn(-c2ccccc2NCc2cscn2)n1 | 13.2
O=C([C@@H]1COC[C@H]2CN(CC3CC3)C[C@H]21)N1CCC(F)CC1 | 9.29

SMILES | cytotoxicity at 10 µM [%]
COc1cccc2cc(CNC(=O)N3CCCC(O)C3)oc12 (stereo not given) | -8.8
CC(C)c1nc(N2CC(N3CCCCC3C)C2)c2cnn(C)c2n1 (stereo not given) | -15.5
Cc1c(F)cc(C(=O)O)cc1S(=O)(=O)Nc1cccc(C(F)F)c1 | -1.35
Cc1ccn2ncc(C(=O)N3CCCC(c4noc(C)n4)C3)c2n1 (stereo not given) | -7.29
Cc1cnn(C2CCCN(C(=O)c3cc(-c4cccs4)n[nH]3)C2)c1 (stereo not given) | -7.83
CCNc1cc2c(nn1)CCN(C(=O)C(C)c1c(C)noc1C)C2 (stereo not given) | -4.05
COCCSc1ccc(C(C)NC(=O)Nc2cccnc2)cc1 (stereo not given) | 12.3
CCc1ccc(C(=O)N2CCCC(c3nn[nH]n3)C2)cc1 (stereo not given) | 4.6
Cn1cnnc1CCNC(=O)c1cnn(Cc2ccccc2)c1 | -0.722
O=C(c1ccco1)N1CCC12CCN(c1ncc(F)cn1)CC2 | -1.3
O=C(C1CCC1)N1CCC2(CC1)CNCCO2 | -4.29
O=C(c1ccsc1)N1CCc2c(CNc3nccs3)n[nH]c2C1 | 10.9
CCc1nnc2n1CCN(C(=O)C(C)Oc1cccc(C#N)c1)C2 (stereo not given) | 0.855
CN1CSC[C@H]1C(=O)N1CCC(CCc2ccccc2)CC1 | 3.23
CN(C)C(=O)c1ccn(COc2ccccc2Cl)n1 | 6.91
CCN1CC2(CCNCC2)COc2ccccc2S1(=O)=O | -3.06
CN(C)c1ccc(C2CCN(c3cnccn3)CC2)nc1 | -11.2
c1cc(CNCc2ccc3c(c2)CCO3)cc(N2CCOCC2)n1 | 11.1
CCOCCCNC(=O)c1nn(CC)cc1Br | 1.77
O=C1CCC2(CCCN(Cc3ccccc3F)C2)N1CC1CC1 (stereo not given) | 6.06
COc1c(C)cnc(CN2CCCC2c2noc(C3CC3)n2)c1C (stereo not given) | -0.0422
CC(SCCC(=O)NC(N)=O)c1ccccc1F (stereo not given) | 5.87

SMILES | cytotoxicity at 10 µM [%]
Cc1nn(-c2ncccn2)c2c1C(c1cnn(C)c1C)SCC(=O)N2 (stereo not given) | -46.4
Cc1cc(CNc2cc(Cl)ccc2OCCS(C)(=O)=O)no1 | -2.27
O=C1COC2(CCN(c3ncccn3)CC2)CN1Cc1ccccn1 | 2.4
CCN(Cc1cc(Cl)ccc1OC)Cc1nccn1C | 1.87
NCC1CCN(c2nc(C3CCCC3)nc3c2CCNCC3)C1 (stereo not given) | 16.1
Cc1c(C2CCCN(C(=O)c3cccnc3)C2)n2c(nc1=O)CCC2 (stereo not given) | -17.1
COC(=O)c1ccccc1S(=O)(=O)NC(=O)c1cccc2c1OCCO2 | -12.5
O=C(CN1CCCC1=O)NCc1cccnc1Oc1ccc(F)c(F)c1 | 1.87
COc1cccc(S(=O)(=O)Cc2noc(CC(C)C)n2)c1 | 12
CNC(=O)c1cccc(CNC(C)c2ccc(F)cc2N(C)C)c1 (stereo not given) | 0.508
O=C(c1cc(-n2cccn2)ccn1)N(CC1CCC1)CC(F)(F)F | 6.4
O=C(c1cccc(N2CCCC2=O)c1)N1CCCC(n2cccn2)C1 (stereo not given) | -8.22
CN(CC(=O)NC1(C#N)CCCC1)C1CCCN(c2cccnn2)C1 (stereo not given) | -9.75
Cc1cccc(CC(=O)Nc2cnn(C3CCOC3)c2)c1 (stereo not given) | -0.813
CCCN1C(=O)[C@@H]2[C@@H](CCN2C(=O)COC)N(Cc2cccs2)C1=O | 0.121
CC(C)CCC(=O)Nc1ncn(CC(=O)N2CCCCCC2)n1 | 1.17
O=C(c1cnn(-c2ccccc2F)c1)N1CCN(CCO)CC1 | -8.18
COc1cccc(-c2cc(C3CCCNC3)ccn2)c1 (stereo not given) | 0.207
NC(=O)c1ccnc(N2CCN(Cc3ccc(F)cc3Cl)CC2)c1 | 40.8
Cn1[nH]c(C2CCCN(C(=O)CO)C2)cc1=O (stereo not given) | 2.01
CCN1CCC(CC(=O)NCC(O)c2ccc3ccccc3c2)CC1 (stereo not given) | -5.26
CCn1ccnc1CN1CCCN(C(=O)c2ccc(C#N)cc2)CC1 | -6.96
